ChEMBL document CHEMBL2157922, “Synthesis and antifungal activity of diverse C-2 pyridinyl and pyridinylvinyl substituted quinolines” (2012)
In brackets after ≈: the same amount, converted by molar mass.

Tests used:
Cryptococcus neoformans [1] = assay: Antifungal activity against Cryptococcus neoformans ATCC 32264 after 48 hrs by broth microdilution technique; assay type: functional; conditions: ATCC 32264, 48 h
Outline: (§1)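 Yeasts were tested by CLSI broth microdilution in RPMI-1640 buffered to pH 7.0 with MOPS, with compound from 250 down to 0.98 in DMSO stocks. Trays were held at 30 °C in a moist, dark chamber. MIC100, the lowest concentration giving total visual inhibition against the growth control, was read by eye at 48 h.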

[2] = test system: Trichophyton mentagrophytes; assay: Antifungal activity against Trichophyton mentagrophytes ATCC 9972 after 48 hrs by broth microdilution technique; assay type: functional; conditions: ATCC 9972, 48 h
Outline: (§2)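 Moulds and dermatophytes were run by CLSI broth microdilution in MOPS-buffered RPMI-1640 at pH 7.0. Aspergillus was incubated at 30 °C and dermatophytes at 28–30 °C, in a moist, dark chamber. MIC100, the lowest concentration with no visible growth, was read visually at a time set by growth of the control fungus.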

Cryptococcus neoformans [3] = assay: Antifungal activity against Cryptococcus neoformans IM 972751 after 48 hrs by broth microdilution technique; assay type: functional; conditions: IM 972751, 48 h
Outline: (§3)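 C. neoformans was tested by 96-well RPMI-1640 microdilution, with DMSO-matched growth and sterility control wells. Plates were incubated 48 h at 30 °C in a moist, dark chamber and read at OD405. % inhibition = 100 − (CTW − SCW)/(GCW − SCW), in duplicate. For the clinical isolates, MIC80 and MIC50 are the lowest concentrations giving 80% and 50% inhibition.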

Cryptococcus neoformans [4] = assay: Antifungal activity against Cryptococcus neoformans IM 00319 after 48 hrs by broth microdilution technique; assay type: functional; conditions: IM 00319, 48 h; outline: as §3
Nannizzia gypsea = assay: Antifungal activity against Microsporum gypseum CCC 115 after 48 hrs by broth microdilution technique; assay type: functional; conditions: CCC 115, 48 h; outline: as §2
Cryptococcus neoformans [5] = assay: Antifungal activity against Cryptococcus neoformans IM 983040 after 48 hrs by broth microdilution technique; assay type: functional; conditions: IM 983040, 48 h; outline: as §3
Cryptococcus neoformans [6] = assay: Antifungal activity against Cryptococcus neoformans IM 983036 after 48 hrs by broth microdilution technique; assay type: functional; conditions: IM 983036, 48 h; outline: as §3
Trichophyton rubrum = assay: Antifungal activity against Trichophyton rubrum CCC 113 after 48 hrs by broth microdilution technique; assay type: functional; conditions: CCC 113, 48 h
Aspergillus niger = assay: Antifungal activity against Aspergillus niger ATCC 9029 after 48 hrs by broth microdilution technique; assay type: functional; conditions: ATCC 9029, 48 h; outline: as §2
Candida albicans [7] = assay: Antifungal activity against Candida albicans ATCC 10231 after 48 hrs by broth microdilution technique; assay type: functional; conditions: ATCC 10231, 48 h; outline: as §1
Candida albicans [8] = assay: Antifungal activity against Candida albicans CCC 130 after 48 hrs by broth microdilution technique; assay type: functional; conditions: CCC 130, 48 h
Nakaseomyces glabratus = assay: Antifungal activity against Candida glabrata CCC 115 after 48 hrs by broth microdilution technique; assay type: functional; conditions: CCC 115, 48 h
Cryptococcus neoformans [9] = assay: Antifungal activity against Cryptococcus neoformans IM 042074 after 48 hrs by broth microdilution technique; assay type: functional; conditions: IM 042074, 48 h; outline: as §3
Candida albicans [10] = assay: Antifungal activity against Candida albicans CCC 127 after 48 hrs by broth microdilution technique; assay type: functional; conditions: CCC 127, 48 h
Cryptococcus neoformans [11] = assay: Antifungal activity against Cryptococcus neoformans ATCC 32264 at 31.2 ug/ml after 48 hrs; assay type: functional; conditions: ATCC 32264, 48 h; outline: as §3
Candida tropicalis = assay: Antifungal activity against Candida tropicalis CCC 131 after 48 hrs by broth microdilution technique; assay type: functional; conditions: CCC 131, 48 h
Pichia kudriavzevii = assay: Antifungal activity against Candida krusei CCC 117 after 48 hrs by broth microdilution technique; assay type: functional; conditions: CCC 117, 48 h
Saccharomyces cerevisiae = assay: Antifungal activity against Saccharomyces cerevisiae ATCC 9763 after 48 hrs by broth microdilution technique; assay type: functional; conditions: ATCC 9763, 48 h; outline: as §1
Aspergillus fumigatus = assay: Antifungal activity against Aspergillus fumigatus ATCC 26934 after 48 hrs by broth microdilution technique; assay type: functional; conditions: ATCC 26934, 48 h; outline: as §2
Candida albicans [12] = assay: Antifungal activity against Candida albicans CCC 128 after 48 hrs by broth microdilution technique; assay type: functional; conditions: CCC 128, 48 h
Aspergillus flavus = assay: Antifungal activity against Aspergillus flavus ATCC 9170 after 48 hrs by broth microdilution technique; assay type: functional; conditions: ATCC 9170, 48 h; outline: as §2
Candida parapsilosis = assay: Antifungal activity against Candida parapsilosis CCC 124 after 48 hrs by broth microdilution technique; assay type: functional; conditions: Lodderomyces parapsilosis, CCC 124, 48 h
Candida albicans [13] = assay: Antifungal activity against Candida albicans CCC 130 after 24 hrs by broth microdilution technique; conditions: CCC 130, 24 h
Candida albicans [14] = assay: Antifungal activity against Candida albicans CCC 125 after 48 hrs by broth microdilution technique; assay type: functional; conditions: CCC 125, 48 h
Cryptococcus neoformans [15] = assay: Antifungal activity against Cryptococcus neoformans IM 972724 after 48 hrs by broth microdilution technique; assay type: functional; conditions: IM 972724, 48 h; outline: as §3
Candida albicans [16] = assay: Antifungal activity against Candida albicans CCC 129 after 48 hrs by broth microdilution technique; assay type: functional; conditions: CCC 129, 48 h
Candida albicans [17] = assay: Antifungal activity against Candida albicans CCC 126 after 48 hrs by broth microdilution technique; assay type: functional; conditions: CCC 126, 48 h

Work on `Cc1ccc2nc(-c3ccncc3)ccc2c1` yielded an MFC (Cryptococcus neoformans [1]) of 125 µg/mL (≈ 567 µM), an MIC (Cryptococcus neoformans [1]) of 62 µg/mL (≈ 281 µM) and an MIC50 (Cryptococcus neoformans [1]) of 7.8 µg/mL (≈ 35.4 µM). For the same compound, the MIC80 (Cryptococcus neoformans [1]) was 31.2 µg/mL (≈ 142 µM), the MFC [2] was 62 µg/mL (≈ 281 µM) and the MIC [2] was 62 µg/mL (≈ 281 µM). For the same compound, the MIC50 (Cryptococcus neoformans [3]) was 7.8 µg/mL (≈ 35.4 µM), the MIC80 (Cryptococcus neoformans [3]) was 31.2 µg/mL (≈ 142 µM) and the MIC50 (Cryptococcus neoformans [4]) was 15.6 µg/mL (≈ 70.8 µM). For the same compound, the MIC80 (Cryptococcus neoformans [4]) was 31.2 µg/mL (≈ 142 µM), the MFC (Nannizzia gypsea) was 62 µg/mL (≈ 281 µM) and the MIC (Nannizzia gypsea) was 62 µg/mL (≈ 281 µM). For the same compound, the MIC50 (Cryptococcus neoformans [5]) was 7.8 µg/mL (≈ 35.4 µM), the MIC80 (Cryptococcus neoformans [5]) was 31.2 µg/mL (≈ 142 µM) and the MIC50 (Cryptococcus neoformans [6]) was 31.2 µg/mL (≈ 142 µM). It also gave an MIC80 (Cryptococcus neoformans [6]) of 62.5 µg/mL (≈ 284 µM), an MFC (Trichophyton rubrum) of 62 µg/mL (≈ 281 µM) and an MIC (Trichophyton rubrum) of 62 µg/mL (≈ 281 µM). The MFC (Aspergillus niger) was 250 µg/mL (≈ 1130 µM), the MIC (Aspergillus niger) was 125 µg/mL (≈ 567 µM) and the MFC (Candida albicans [7]) was 250 µg/mL (≈ 1130 µM). It also gave an MIC (Candida albicans [7]) of 125 µg/mL (≈ 567 µM), an MIC50 (Candida albicans [7]) of 15.6 µg/mL (≈ 70.8 µM) and an MIC80 (Candida albicans [7]) of 31.2 µg/mL (≈ 142 µM). The MIC80 (Candida albicans [8]) was 125 µg/mL (≈ 567 µM), the MIC50 (Nakaseomyces glabratus) was 7.8 µg/mL (≈ 35.4 µM) and the MIC80 (Nakaseomyces glabratus) was 15.6 µg/mL (≈ 70.8 µM). The MIC50 (Cryptococcus neoformans [9]) was 15.6 µg/mL (≈ 70.8 µM), the MIC80 (Cryptococcus neoformans [9]) was 31.2 µg/mL (≈ 142 µM) and the MIC50 (Candida albicans [10]) was 31.2 µg/mL (≈ 142 µM). For the same compound, the MIC80 (Candida albicans [10]) was 125 µg/mL (≈ 567 µM), the inhibition at 31.2 µg/mL (Cryptococcus neoformans [11]) was 80% and the MIC50 (Candida tropicalis) was 15.6 µg/mL (≈ 70.8 µM). It also gave an MIC80 (Candida tropicalis) of 125 µg/mL (≈ 567 µM), an MIC50 (Pichia kudriavzevii) of 31.2 µg/mL (≈ 142 µM) and an MIC80 (Pichia kudriavzevii) of 62.5 µg/mL (≈ 284 µM). The MFC (Saccharomyces cerevisiae) was 125 µg/mL (≈ 567 µM), the MIC (Saccharomyces cerevisiae) was 62 µg/mL (≈ 281 µM) and the MFC (Aspergillus fumigatus) was 125 µg/mL (≈ 567 µM). It also gave an MIC (Aspergillus fumigatus) of 62 µg/mL (≈ 281 µM), an MIC50 (Candida albicans [12]) of 31.2 µg/mL (≈ 142 µM) and an MIC80 (Candida albicans [12]) of 125 µg/mL (≈ 567 µM). The MFC (Aspergillus flavus) was 125 µg/mL (≈ 567 µM), the MIC (Aspergillus flavus) was 62 µg/mL (≈ 281 µM) and the MIC50 (Candida parapsilosis) was 7.8 µg/mL (≈ 35.4 µM). For the same compound, the MIC80 (Candida parapsilosis) was 31.2 µg/mL (≈ 142 µM), the MIC50 (Candida albicans [13]) was 62.5 µg/mL (≈ 284 µM) and the MIC50 (Candida albicans [14]) was 31.2 µg/mL (≈ 142 µM). It also gave an MIC80 (Candida albicans [14]) of 125 µg/mL (≈ 567 µM), an MIC50 (Cryptococcus neoformans [15]) of 15.6 µg/mL (≈ 70.8 µM) and an MIC80 (Cryptococcus neoformans [15]) of 31.2 µg/mL (≈ 142 µM). For the same compound, the MIC50 (Candida albicans [16]) was 62.5 µg/mL (≈ 284 µM), the MIC80 (Candida albicans [16]) was 125 µg/mL (≈ 567 µM) and the MIC50 (Candida albicans [17]) was 31.2 µg/mL (≈ 142 µM). For the same compound, the MIC80 (Candida albicans [17]) was 62.5 µg/mL (≈ 284 µM).
